# Measured values pooled from the literature.
# Each line is one published result; the experiments were not run side by side.
# Read-out: cell growth or viability
SMILES,cell line,test,conditions,measurement,result
Oc1ccc(Nc2nc(-c3ccc(Cl)cc3)cs2)cc1,A375M,MTS,24 h,IC50,> 100000 nM
O=C1Nc2ccccc2C1=NNc1nnc2n1N=C(c1ccccc1)CS2,SNB-75,SRB,10 µM,inhibition,35%
COc1cccc(Oc2ccccc2NC(=O)CNC(=O)c2cccc3ccccc23)c1,HCC 2998,SRB,48 h,GI50,1260 nM
COc1cc(-c2ccc(-c3ccc(C(=N)N)nc3)s2)cc(OC)c1OC,SNB-75,SRB,,GI50,1500 nM
Cc1cc(C)n(C(=S)[S][Au][PH](CCCCCC[PH]([Au][S]C(=S)n2nc(C)cc2C)(c2ccccc2)c2ccccc2)(c2ccccc2)c2ccccc2)n1,HCC 2998,,,GI50,252 nM
COc1ccc(-c2ccc(-c3ccc(C(=N)N)nc3)s2)cc1,SNB-75,SRB,,GI50,1550 nM
CC(C)C[C@H](NC(=O)[C@H](Cc1ccccc1)NC(=O)c1cnccn1)B(O)O,OCI-AML-5,ATP luminescence,,IC50,18 nM
COc1cc(-c2cn(-c3ccccc3)nn2)cc(OC)c1OC,CCRF-CEM,,48 h,CC50,34600 nM
Cc1ccc(C)c(COc2cc(NC(=O)c3ccc4c(c3)OCO4)ccc2N(C)S(C)(=O)=O)c1,HCC 2998,SRB,48 h,GI50,120 nM
S=C([S][Au-][P+](CCCCCC[P+]([Au-][S]C(=S)n1cccn1)(c1ccccc1)c1ccccc1)(c1ccccc1)c1ccccc1)n1cccn1,HCC 2998,,,GI50,759 nM
COc1cc(OC)cc(-c2cn(-c3cc(=O)oc4ccc(Br)cc34)nn2)c1,CCRF-CEM,,48 h,CC50,10500 nM
COc1ccc(C2=Nn3c(NN=C4C(=O)Nc5ccc(OC)cc54)nnc3SC2)cc1,UACC-257,SRB,10 µM,inhibition,20%
